In brackets after ≈: the same amount, converted by molar mass.
Experiments:
[1] = Half life in dog liver S9 fraction preincubated for 5 mins followed by NADPH addition measured after 30 mins by LC-MS/MS analysis; assay type: ADME, tissue-based, Canis lupus familiaris
[2] = Intrinsic clearance in dog liver microsomes assessed per mg of protein at 100 uM after 30 mins by LC-MS/MS analysis; assay type: ADME, Canis lupus familiaris, microsome; conditions: read-out: CLH
In short: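 Intrinsic clearance obtained from substrate disappearance over time, reported per mg protein (microsomes, S9) or per 10^6 cells (hepatocytes).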

[3] = Half life in human liver microsomes at 100 uM after 30 mins by LC-MS/MS analysis; assay type: ADME, microsome
Salmonella typhimurium [4] = assay: Mutagenicity in Salmonella typhimurium TA1537 at 50 ug/plate in absence of liver S9 fraction by Ames test; assay type: toxicity; conditions: salmonella enterica subsp. enterica serovar typhimurium
[5] = molecular target: Tyrosine-protein kinase Blk (Homo sapiens) (UniProt P51451); assay: Inhibition of partial length wild type human BLK expressed in bacterial expression system at 0.5 uM by KINOMEscan method relative to control
In short: (§1)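 Competition binding screen (KINOMEscan) at 0.5 μM; primary binding read out as % of control, lower values indicating stronger interaction.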

CDK1/Cyclin E = CDK1/Cyclin E (Homo sapiens, UniProt P06493); assay: Inhibition of CDK1/cyclin E (unknown origin) after 30 mins in presence of [33P]-gamma-ATP by filter binding assay; assay type: protein-complex assay
Salmonella typhimurium [6] = assay: Mutagenicity in Salmonella typhimurium TA102 at 50 ug/plate in presence of liver S9 fraction by Ames test; assay type: toxicity; conditions: salmonella enterica subsp. enterica serovar typhimurium
[7] = molecular target: PRKCE (protein kinase C epsilon) (Homo sapiens, UniProt Q02156); assay: Inhibition of partial length wild type human PRKCE expressed in mammalian expression system at 0.5 uM by KINOMEscan method relative to control; in short: as §1
[8] = AUC in BALB/c mouse at 10 mg/kg, po by LC-MS/MS analysis; assay type: ADME, organism-based; conditions: in vivo
[9] = n-octanol-water partition co-efficient, log P of compound by shake flask method; assay type: physicochemical
[10] = Half life in Sprague-Dawley rat at 30 mg/kg, po by LC-MS/MS analysis; assay type: ADME, organism-based; conditions: in vivo
[11] = Tmax in Sprague-Dawley rat at 3 mg/kg, po by LC-MS/MS analysis; assay type: ADME, organism-based; conditions: in vivo
Salmonella typhimurium [12] = assay: Mutagenicity in Salmonella typhimurium TA98 at 50 ug/plate in absence of liver S9 fraction by Ames test; assay type: toxicity; conditions: salmonella enterica subsp. enterica serovar typhimurium
[13] = Tmax in BALB/c mouse at 10 mg/kg, po by LC-MS/MS analysis; assay type: ADME, organism-based; conditions: in vivo
Liver = assay: Intrinsic clearance in human liver S9 fraction assessed per mg of protein preincubated for 5 mins followed by NADPH addition measured after 30 mins by LC-MS/MS analysis; assay type: ADME, tissue-based; conditions: s9, 0.5 h
[14] = tested on: Tyrosine-protein kinase ABL1 (Homo sapiens), P00519 [E255K]; assay: Inhibition of phosphorylated partial length human ABL1 E255K mutant expressed in mammalian expression system at 0.5 uM by KINOMEscan method relative to control; in short: as §1
[15] = Chemical stability of compound in phosphate buffered saline at pH 7.4 assessed as parent compound remaining at 120 ug/ml after 24 hrs by HPLC method; assay type: physicochemical; conditions: read-out: Stability
[16] = Intrinsic clearance in rat liver microsomes assessed per mg of protein at 100 uM after 30 mins by LC-MS/MS analysis; assay type: ADME, microsome; conditions: read-out: CLH
NCI-H522 = assay: Growth inhibition of human NCI-H522 cells after 48 hrs by MTT assay; assay type: functional; conditions: NCI-H522, 48 h
In short: (§2)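 Cancer cell lines sourced from the National Cancer Institute (USA). Cells kept in appropriate growth medium at 37 °C, 95% humidity, 5% CO2. Antiproliferation read by tetrazolium (MTT) assay. GI50 values were determined only for compounds selected after an initial single-concentration screen.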

[17] = Thermodynamic equilibrium solubility of compound in SIF at pH 6.8 after 5 hrs by shake flask method; assay type: physicochemical; conditions: read-out: Therm_solubility
OVCAR-4 = assay: Growth inhibition of human OVCAR4 cells after 48 hrs by MTT assay; assay type: functional; conditions: OVCAR-4, 48 h; in short: as §2
[18] = AUC in BALB/c mouse at 30 mg/kg, po by LC-MS/MS analysis; assay type: ADME, organism-based; conditions: in vivo
Cytochrome P450 2C9 = Cytochrome P450 2C9 (Homo sapiens, UniProt P11712); assay: Time-dependent inhibition of human CYP2C9 at 2 uM using fluorogenic substrate by fluorometric method; assay type: ADME
[19] = AUC (0 to infinity) in BALB/c mouse at 10 mg/kg, po by LC-MS/MS analysis; assay type: ADME, organism-based; parameters: dose 10 mg/kg, time infinity, route oral; conditions: in vivo
CDK2/Cyclin O = CDK2/Cyclin O (Homo sapiens, UniProt P22674+P24941); assay: Inhibition of CDK2/cyclin O (unknown origin) after 30 mins in presence of [33P]-gamma-ATP by filter binding assay; assay type: protein-complex assay
[20] = Ratio of Cmax in Sprague-Dawley rat at 30 mg/kg, po to GI50 for human HL60 cells
[21] = Apparent permeability across apical to basolateral side in human Caco2 cells after 90 mins by LC-MS/MS analysis; assay type: ADME, cell-based; conditions: Caco-2
In short: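 Caco-2 monolayers were grown for 21 days. Test compound in HBSS containing 10 mM HEPES was added to the apical chamber, and samples were taken from both the apical and basolateral chambers.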

[22] = molecular target: Serine/threonine-protein kinase ICK (Homo sapiens) (UniProt Q9UPZ9); assay: Inhibition of partial length wild type human ICK expressed in mammalian expression system at 0.5 uM by KINOMEscan method relative to control; in short: as §1
CDK2/Cyclin A2 = CDK2/Cyclin A2 (Homo sapiens, UniProt P24941); assay: Inhibition of CDK2/cyclin A (unknown origin) using histone H1 as substrate after 30 mins in presence of [33P]-gamma-ATP by filter binding assay; assay type: protein-complex assay
[23] = molecular target: Dual specificity mitogen-activated protein kinase kinase 5 (Homo sapiens) (UniProt Q13163); assay: Inhibition of partial length wild type human MEK5 expressed in mammalian expression system at 0.5 uM by KINOMEscan method relative to control; in short: as §1
Kidney = assay: Drug uptake in Sprague-Dawley rat kidney at 30 mg/kg, po after 8 hrs; assay type: ADME, organism-based; conditions: in vivo
MIA PaCa-2 = assay: Growth inhibition of human MIAPaCa2 cells after 48 hrs by MTT assay; assay type: functional; conditions: MIA PaCa-2, 48 h; in short: as §2
Mus musculus [24] = assay: Toxicity in CD1 nude mouse xenografted with human MOLT4 cells assessed as mortality at 50 mg/kg, po qd administered on day 10 to 25 post tumor inoculation; assay type: organism-based; conditions: in vivo
[25] = Half life in human liver S9 fraction preincubated for 5 mins followed by NADPH addition measured after 30 mins by LC-MS/MS analysis; assay type: ADME, tissue-based
Salmonella typhimurium [26] = assay: Mutagenicity in Salmonella typhimurium TA100 at 50 ug/plate in presence of liver S9 fraction by Ames test; assay type: toxicity; conditions: salmonella enterica subsp. enterica serovar typhimurium
[27] = Protein binding in dog plasma at 3 uM after 5 hrs by equilibrium dialysis method; assay type: ADME, cell-free, Canis lupus familiaris; conditions: read-out: PPB (converted)
Homo sapiens = organism: Homo sapiens; assay: Selectivity ratio of IC50 for CDK2/cyclin A (unknown origin) to IC50 for CDK9/cyclin T1 (unknown origin)
Mus musculus [28] = assay: Toxicity in CD1 nude mouse xenografted with human MOLT4 cells assessed as change in body weight at 25 to 75 mg/kg, po qd administered on day 10 to 25 post tumor inoculation; assay type: organism-based; conditions: in vivo

CDK1/Cyclin E, sequence (P06493 whole entry): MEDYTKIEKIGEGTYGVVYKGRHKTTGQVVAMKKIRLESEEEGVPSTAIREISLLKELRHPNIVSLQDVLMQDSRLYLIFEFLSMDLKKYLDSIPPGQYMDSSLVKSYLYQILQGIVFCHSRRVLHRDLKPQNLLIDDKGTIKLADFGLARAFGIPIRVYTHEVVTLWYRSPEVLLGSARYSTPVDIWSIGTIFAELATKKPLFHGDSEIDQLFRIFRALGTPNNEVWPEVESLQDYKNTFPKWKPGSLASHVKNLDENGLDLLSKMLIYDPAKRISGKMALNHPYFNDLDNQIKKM
CDK1/Cyclin E, sequence (P24864 whole entry, further chain): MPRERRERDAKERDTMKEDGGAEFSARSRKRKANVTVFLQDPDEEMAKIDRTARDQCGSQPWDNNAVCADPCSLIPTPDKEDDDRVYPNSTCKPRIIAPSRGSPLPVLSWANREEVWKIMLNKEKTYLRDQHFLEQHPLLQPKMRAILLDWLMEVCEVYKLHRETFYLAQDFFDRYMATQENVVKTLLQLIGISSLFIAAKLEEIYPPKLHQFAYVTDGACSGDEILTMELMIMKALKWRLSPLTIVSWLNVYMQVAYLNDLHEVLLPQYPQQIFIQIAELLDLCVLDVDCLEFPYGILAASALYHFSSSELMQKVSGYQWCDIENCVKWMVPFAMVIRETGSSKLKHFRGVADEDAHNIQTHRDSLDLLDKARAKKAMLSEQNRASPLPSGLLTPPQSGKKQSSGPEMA
Dual specificity mitogen-activated protein kinase kinase 5 (Homo sapiens), sequence (Q13163 whole entry): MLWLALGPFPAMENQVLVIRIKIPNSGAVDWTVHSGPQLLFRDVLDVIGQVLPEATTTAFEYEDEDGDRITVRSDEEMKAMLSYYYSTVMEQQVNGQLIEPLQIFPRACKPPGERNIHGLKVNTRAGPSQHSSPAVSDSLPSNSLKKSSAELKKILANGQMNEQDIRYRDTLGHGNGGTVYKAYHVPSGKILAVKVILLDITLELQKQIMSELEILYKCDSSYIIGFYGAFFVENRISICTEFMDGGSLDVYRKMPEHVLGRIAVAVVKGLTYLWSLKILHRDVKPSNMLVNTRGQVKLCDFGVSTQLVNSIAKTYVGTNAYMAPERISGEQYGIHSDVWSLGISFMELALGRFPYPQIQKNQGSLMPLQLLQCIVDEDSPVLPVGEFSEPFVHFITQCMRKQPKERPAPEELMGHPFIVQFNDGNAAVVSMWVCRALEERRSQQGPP
PRKCE (protein kinase C epsilon), sequence (Q02156 whole entry): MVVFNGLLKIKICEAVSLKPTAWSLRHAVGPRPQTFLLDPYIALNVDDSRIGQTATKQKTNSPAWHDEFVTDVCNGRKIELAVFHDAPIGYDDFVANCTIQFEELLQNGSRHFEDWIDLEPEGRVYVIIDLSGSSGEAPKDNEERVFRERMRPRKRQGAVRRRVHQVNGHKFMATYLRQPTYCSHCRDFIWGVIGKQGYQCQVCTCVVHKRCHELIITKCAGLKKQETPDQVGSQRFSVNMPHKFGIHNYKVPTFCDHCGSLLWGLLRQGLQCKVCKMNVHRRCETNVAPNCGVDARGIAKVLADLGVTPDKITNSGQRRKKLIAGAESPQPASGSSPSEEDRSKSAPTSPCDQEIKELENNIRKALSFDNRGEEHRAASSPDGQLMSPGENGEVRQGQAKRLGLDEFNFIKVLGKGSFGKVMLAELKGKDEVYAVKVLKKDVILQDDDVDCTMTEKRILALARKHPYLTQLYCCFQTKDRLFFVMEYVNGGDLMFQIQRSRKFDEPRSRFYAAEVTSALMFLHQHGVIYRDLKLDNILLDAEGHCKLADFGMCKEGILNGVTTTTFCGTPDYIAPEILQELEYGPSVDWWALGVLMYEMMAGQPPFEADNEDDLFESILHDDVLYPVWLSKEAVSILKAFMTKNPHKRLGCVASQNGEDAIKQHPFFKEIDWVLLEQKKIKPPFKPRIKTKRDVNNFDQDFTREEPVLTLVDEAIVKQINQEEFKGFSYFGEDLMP
Serine/threonine-protein kinase ICK (Homo sapiens), sequence (Q9UPZ9 whole entry): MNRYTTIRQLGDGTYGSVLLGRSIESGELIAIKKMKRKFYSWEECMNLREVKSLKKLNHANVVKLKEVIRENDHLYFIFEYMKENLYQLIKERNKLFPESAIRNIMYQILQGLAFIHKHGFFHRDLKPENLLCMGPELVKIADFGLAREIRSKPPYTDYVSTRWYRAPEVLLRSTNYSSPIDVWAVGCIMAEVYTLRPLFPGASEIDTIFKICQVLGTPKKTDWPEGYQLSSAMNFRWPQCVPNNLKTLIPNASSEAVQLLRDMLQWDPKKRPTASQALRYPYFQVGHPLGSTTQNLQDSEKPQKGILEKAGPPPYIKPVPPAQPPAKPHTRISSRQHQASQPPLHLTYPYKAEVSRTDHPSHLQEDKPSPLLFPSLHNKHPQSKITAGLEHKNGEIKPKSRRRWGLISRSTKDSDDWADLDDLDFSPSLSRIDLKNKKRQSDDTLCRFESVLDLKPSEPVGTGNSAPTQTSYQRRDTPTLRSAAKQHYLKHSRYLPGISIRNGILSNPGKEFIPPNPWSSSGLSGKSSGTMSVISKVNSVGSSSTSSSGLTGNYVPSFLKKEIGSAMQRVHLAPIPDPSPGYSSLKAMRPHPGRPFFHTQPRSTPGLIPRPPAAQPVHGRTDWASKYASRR
Tyrosine-protein kinase Blk (Homo sapiens), sequence (P51451 2-505 limits assumed): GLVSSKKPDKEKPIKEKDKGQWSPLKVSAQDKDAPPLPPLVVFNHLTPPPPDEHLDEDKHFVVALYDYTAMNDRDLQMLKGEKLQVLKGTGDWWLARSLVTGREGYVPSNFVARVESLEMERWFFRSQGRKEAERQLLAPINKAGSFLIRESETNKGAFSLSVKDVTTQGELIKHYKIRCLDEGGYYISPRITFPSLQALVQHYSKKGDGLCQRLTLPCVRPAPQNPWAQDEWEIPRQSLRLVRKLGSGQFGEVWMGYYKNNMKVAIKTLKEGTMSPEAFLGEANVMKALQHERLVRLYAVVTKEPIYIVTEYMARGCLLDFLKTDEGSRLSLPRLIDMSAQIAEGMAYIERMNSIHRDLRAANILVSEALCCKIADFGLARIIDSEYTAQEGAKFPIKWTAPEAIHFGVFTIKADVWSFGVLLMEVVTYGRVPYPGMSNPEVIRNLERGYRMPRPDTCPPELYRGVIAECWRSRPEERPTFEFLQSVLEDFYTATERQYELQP
Tyrosine-protein kinase ABL1 (Homo sapiens), P00519 [E255K], sequence (P00519 whole entry E255K): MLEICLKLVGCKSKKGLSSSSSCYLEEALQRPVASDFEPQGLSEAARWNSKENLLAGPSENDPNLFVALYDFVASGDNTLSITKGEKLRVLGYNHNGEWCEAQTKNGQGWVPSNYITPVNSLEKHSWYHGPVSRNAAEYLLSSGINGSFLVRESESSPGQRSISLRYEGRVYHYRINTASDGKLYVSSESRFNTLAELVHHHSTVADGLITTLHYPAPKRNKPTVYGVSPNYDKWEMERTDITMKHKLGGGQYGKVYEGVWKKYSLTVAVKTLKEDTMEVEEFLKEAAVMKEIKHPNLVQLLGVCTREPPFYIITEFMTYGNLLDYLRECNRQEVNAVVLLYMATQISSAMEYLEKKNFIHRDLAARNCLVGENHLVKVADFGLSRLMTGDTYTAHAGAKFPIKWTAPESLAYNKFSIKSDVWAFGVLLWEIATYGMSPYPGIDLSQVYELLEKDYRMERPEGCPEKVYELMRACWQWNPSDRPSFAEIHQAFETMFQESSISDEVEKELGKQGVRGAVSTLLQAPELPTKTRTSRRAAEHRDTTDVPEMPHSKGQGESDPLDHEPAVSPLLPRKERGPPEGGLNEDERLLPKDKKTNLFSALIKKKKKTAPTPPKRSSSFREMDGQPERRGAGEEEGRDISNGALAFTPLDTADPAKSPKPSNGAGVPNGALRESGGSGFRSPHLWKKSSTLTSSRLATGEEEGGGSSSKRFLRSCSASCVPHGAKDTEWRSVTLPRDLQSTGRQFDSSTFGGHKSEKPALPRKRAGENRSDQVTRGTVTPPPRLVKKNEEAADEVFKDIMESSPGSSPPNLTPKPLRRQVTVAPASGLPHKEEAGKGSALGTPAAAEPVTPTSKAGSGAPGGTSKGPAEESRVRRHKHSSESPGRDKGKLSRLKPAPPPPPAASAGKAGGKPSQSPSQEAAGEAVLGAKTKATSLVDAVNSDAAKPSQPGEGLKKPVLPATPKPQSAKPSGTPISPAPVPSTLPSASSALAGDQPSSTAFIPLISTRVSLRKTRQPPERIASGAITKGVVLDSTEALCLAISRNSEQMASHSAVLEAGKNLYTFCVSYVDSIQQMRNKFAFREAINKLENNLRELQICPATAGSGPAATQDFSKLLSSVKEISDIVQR
Cytochrome P450 2C9, sequence (P11712 whole entry): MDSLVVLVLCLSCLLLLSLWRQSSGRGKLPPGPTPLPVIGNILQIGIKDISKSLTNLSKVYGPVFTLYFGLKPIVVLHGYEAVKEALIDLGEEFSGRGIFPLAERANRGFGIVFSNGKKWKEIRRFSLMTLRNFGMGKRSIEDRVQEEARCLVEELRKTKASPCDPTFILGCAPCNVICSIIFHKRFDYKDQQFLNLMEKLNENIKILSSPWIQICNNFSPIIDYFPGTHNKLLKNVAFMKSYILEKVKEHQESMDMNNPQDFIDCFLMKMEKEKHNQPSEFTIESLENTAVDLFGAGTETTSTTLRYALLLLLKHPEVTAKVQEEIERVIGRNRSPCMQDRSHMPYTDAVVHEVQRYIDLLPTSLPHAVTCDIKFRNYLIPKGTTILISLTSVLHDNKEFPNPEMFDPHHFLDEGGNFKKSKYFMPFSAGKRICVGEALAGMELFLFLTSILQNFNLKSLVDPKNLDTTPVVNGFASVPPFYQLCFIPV

CN1CC[C@H](c2c(O)cc(O)c3c(=O)cc(/C=C/c4c(Cl)cccc4Cl)oc23)[C@H](O)C1
half-life [1]: 1.95 h | microsomal CLint at 100 µM [2]: > 29 µL/min/mg | half-life at 100 µM [3]: > 0.5 h | Activity (Salmonella typhimurium [4]): Non-Toxic | inhibition [5]: > 98% | IC50 (CDK1/Cyclin E): 75.9 nM | Activity (Salmonella typhimurium [6]): Non-Toxic | inhibition at 0.5 µM [7]: > 98% | AUC [8]: 2.41 µM·h | logP [9]: 3.09 | half-life [10]: 3.23 h | Tmax [11]: 0.5 h | Activity (Salmonella typhimurium [12]): Non-Toxic | Tmax [13]: 0.25 to 1.71 h | CLint (Liver): 19 µL/min/mg | inhibition [14]: > 98% | remaining at 24 h, 120 ug/ml [15]: 100% | microsomal CLint at 100 µM [16]: < 13 µL/min/mg | GI50 (NCI-H522): 5000 nM | solubility thermodynamic at 5 h [17]: 2.18 µg/mL (≈ 4.72 µM) | GI50 (OVCAR-4): 9000 nM | AUC [18]: 11.3 µM·h | TDI (Cytochrome P450 2C9): Not Active | AUC(0-inf) [19]: 4.4 µM·h | IC50 (CDK2/Cyclin O): 138 nM | Ratio [20]: 4 | Papp A→B at 1.5 h [21]: 2.1 ×10⁻⁶ cm/s | inhibition [22]: > 98% | IC50 (CDK2/Cyclin A2): 15.5 to 16 nM | inhibition [23]: > 98% | Drug uptake (Kidney): Active | GI50 (MIA PaCa-2): 1000 nM | Activity (Mus musculus [24]): Non-Toxic | half-life [25]: 1.2 h | Activity (Salmonella typhimurium [26]): Non-Toxic | fraction unbound at 5 h, 3 µM [27]: 0.05 | Ratio IC50 (Homo sapiens): 7 | Activity (Mus musculus [28]): Non-Toxic
